# Measurements of several laboratories.
# Lines come from different studies, so protocols differ.
Compound,target or system,assay,test system,conditions,endpoint,value
COC[C@@H](Cc1ccc(OC)c(OC)c1)[C@@H](COC)Cc1ccc(OC)c(OC)c1,Huh7.5,"cell growth or viability, MTT",,,CC50,5 mM
O=C(Nc1cccc(-c2ncco2)c1)c1cc([N+](=O)[O-])c(F)cc1F,,metabolic stability,"CD-1 mouse, liver microsomes","1 µM, 1 h, pH 7.4",scaled CLint,2200 mL/min/kg
CCn1cnc2c(=O)[nH]c(N)nc21.NCCNCCN.[Pt+2],CCRF-CEM,"cell growth or viability, WST-1",,,IC50,> 0.1 mM
Oc1c(Br)cc(Cl)c2cccnc12,,,"Sprague-Dawley rat, plasma","oral, 20 mg/kg",Vd/F,39.9 L/kg
NC(=O)c1cnc2[nH]ccc2c1N[C@@H]1[C@@H]2CC3C[C@H]1C[C@@](O)(C3)C2,"ATP-binding cassette sub-family C member 4 (ABCC4, Homo sapiens, UniProt O15439)","transporter uptake, inhibitor, radiometric",Sf9,"100 µM, 5 min, pH 7, cell membranes",inhibition,< 50%
CN1CCN(c2nc(-c3ccccn3)nc3ccccc23)CC1,,metabolic stability,"mouse, liver microsomes",,microsomal CLint,19 µL/min/mg
COc1ccc(CC(CC(=O)O)C(=O)O)cc1OC (stereo not drawn),Huh7.5,"cell growth or viability, MTT",,,CC50,> 5 mM
Fc1ccc(Nc2nc(-c3ccccn3)nc3ccccc23)cc1,,metabolic stability,"mouse, liver microsomes",,microsomal CLint,138 µL/min/mg
O=C(Nc1cncc(-c2nc3ccccc3o2)c1)c1cc([N+](=O)[O-])c(N2CCNCC2)cc1Cl,,metabolic stability,"CD-1 mouse, liver microsomes","1 µM, 1 h, pH 7.4",scaled CLint,10 mL/min/kg
